Test results: ChEMBL document CHEMBL1138286, “Synthesis and biological evaluation of N-(aryl)-2-thiophen-2-ylacetamides series as a new class of antitubercular agents” (2007)
Values after ≈ are worked out from the molar mass of the structure shown. Active and inactive are the calls of the source. The calls are words filed in the database; no cut-off is given here.

Legend:
Assay type in all cases: functional
[1] = system: Mycobacterium tuberculosis; assay: Antibacterial activity against Mycobacterium tuberculosis ATTC 27294 after 5 days by MABA assay; conditions: for MIC: 120 h
How it was run: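 Microplate Alamar blue assay in Middlebrook 7H9 broth. Compounds serially diluted on the plate to final concentrations of […]. Plates sealed and incubated at 37 °C for 5 days. A 1:1 mix of Alamar blue and 10% Tween 80 was then added and plates incubated 24 h. Blue scored as no growth, pink as growth. MIC is the lowest concentration preventing the blue-to-pink change.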

J774 [2] = assay: Cytotoxicity against murine J774 cells assessed as cell viability at 100 ug/mL after 18 hrs by MTT assay; conditions: Mus musculus, J774, 18 h; read-out: Activity
How it was run: (§1)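 J774 macrophages plated at 2.5 × 10⁶ cells/mL and held 1 h at 37 °C under 5% CO₂. Non-adherent cells were washed off with RPMI 1640. Adherent cells were exposed in triplicate to compound at 0.1, 1.0, 10.0 or 100 µg/mL, with medium alone as live control and 3% Tween 20 as dead control. After 18 h, MTT was added for 4 h, formazan was dissolved in DMSO, and A540 was read.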

J774 [3] = assay: Cytotoxicity against murine J774 cells assessed as cell viability at 10 ug/mL after 18 hrs by MTT assay; conditions: Mus musculus, J774, 18 h; read-out: Activity; how it was run: as §1
J774 [4] = assay: Cytotoxicity against murine J774 cells assessed as cell viability at 1 ug/mL after 18 hrs by MTT assay; conditions: Mus musculus, J774, 18 h; read-out: Activity; how it was run: as §1
J774 [5] = assay: Cytotoxicity against murine J774 cells assessed as cell viability at 0.1 ug/mL after 18 hrs by MTT assay; conditions: Mus musculus, J774, 18 h; read-out: Activity; how it was run: as §1

SMILES	MIC [1]	Activity [1]	other results
NNC(=O)c1ccncc1 [ISONIAZID]	0.2 µg/mL (≈ 1.46 µM)		
CO[C@H]1/C=C/O[C@@]2(C)Oc3c(C)c(O)c4c(O)c(c(/C=N/N5CCN(C)CC5)c(O)c4c3C2=O)NC(=O)/C(C)=C\C=C\[C@H](C)[C@H](O)[C@@H](C)[C@@H](O)[C@@H](C)[C@H](OC(C)=O)[C@@H]1C [RIFAMPIN]	1 µg/mL (≈ 1.22 µM)		
O=C(Cc1cccs1)Nc1c(Cl)cccc1Cl		inactive	
COc1ccc(OC)c(NC(=O)Cc2cccs2)c1		inactive	
O=C(Cc1cccs1)Nc1ccc(Br)cc1		inactive	
O=C(Cc1cccs1)Nc1ccc([N+](=O)[O-])cc1	50 µg/mL (≈ 191 µM)		viability at 100 µg/mL (J774 [2]): 85%; viability at 10 µg/mL (J774 [3]): 100%; viability at 1 µg/mL (J774 [4]): 100%; viability at 0.1 µg/mL (J774 [5]): 100%
O=C(Cc1cccs1)Nc1ccccc1	25 µg/mL (≈ 115 µM)		viability at 100 µg/mL (J774 [2]): 100%; viability at 10 µg/mL (J774 [3]): 100%; viability at 1 µg/mL (J774 [4]): 100%; viability at 0.1 µg/mL (J774 [5]): 100%
O=C(Cc1cccs1)Nc1cccc(Cl)c1	50 µg/mL (≈ 199 µM)		viability at 100 µg/mL (J774 [2]): 100%; viability at 10 µg/mL (J774 [3]): 100%; viability at 1 µg/mL (J774 [4]): 100%; viability at 0.1 µg/mL (J774 [5]): 100%
O=C(Cc1cccs1)Nc1ccc(Cl)cc1F	100 µg/mL (≈ 371 µM)		
O=C(Cc1cccs1)Nc1cccc(C(F)(F)F)c1		inactive	
O=C(Cc1cccs1)Nc1ccccc1[N+](=O)[O-]		inactive	
O=C(Cc1cccs1)Nc1ccc2c(c1)OCO2		inactive	
Cc1cccc(C)c1NC(=O)Cc1cccs1		inactive	
COc1ccccc1NC(=O)Cc1cccs1		inactive	
Cc1ccccc1NC(=O)Cc1cccs1	100 µg/mL (≈ 432 µM)		
COc1ccc(NC(=O)Cc2cccs2)cc1		inactive	
O=C(Cc1cccs1)Nc1ccc(F)cc1Cl		inactive	
O=C(Cc1cccs1)Nc1ccc(Cl)cc1	100 µg/mL (≈ 397 µM)		
O=C(Cc1cccs1)Nc1ccc(F)cc1	100 µg/mL (≈ 425 µM)		
COc1cccc(NC(=O)Cc2cccs2)c1	50 µg/mL (≈ 202 µM)		viability at 100 µg/mL (J774 [2]): 100%; viability at 10 µg/mL (J774 [3]): 100%; viability at 1 µg/mL (J774 [4]): 100%; viability at 0.1 µg/mL (J774 [5]): 100%
O=C(Cc1cccs1)Nc1ccccc1C(F)(F)F		inactive	
O=C(Cc1cccs1)Nc1cccc([N+](=O)[O-])c1		inactive	
